# Test results as given in ChEMBL document CHEMBL4689842, “EUbOPEN Chemogenomics Library wave 1” (2021).
# System: U2OS
# Assay: Multiplex assay against U2OS
# Type: toxicity, cell-based
# Conditions: human
# Outline: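 Cells stained live at seeding with Hoechst33342, BioTracker Green Microtubule Cytoskeleton Dye, MitoTracker Red and Annexin V Alexa Fluor 680 were imaged on a CQ1 microscope at 37°C and 5% CO2 after compound addition. Their classification by CellPathfinder machine-learning gating ran from Hoechst high-intensity objects versus normal cells, to healthy, pyknosed or fragmented nuclei among normal cells, to mitotic or apoptotic among pyknosed cells. Tubulin, mitochondrial-mass and membrane-permeability phenotypes are per cents of healthy-nucleus cells.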
# [1] = 12 h, 1 µM, compound concentration 1 uM, replicate 1
# [2] = 12 h, 1 µM, compound concentration 1 uM, replicate 2
# [3] = 12 h, 10 µM, compound concentration 10 uM, replicate 1
# [4] = 12 h, 10 µM, compound concentration 10 uM, replicate 2
# [5] = 24 h, 1 µM, compound concentration 1 uM, replicate 1
# [6] = 24 h, 1 µM, compound concentration 1 uM, replicate 2
# [7] = 24 h, 10 µM, compound concentration 10 uM, replicate 1
# [8] = 24 h, 10 µM, compound concentration 10 uM, replicate 2
# [9] = 48 h, 1 µM, compound concentration 1 uM, replicate 1
# [10] = 48 h, 1 µM, compound concentration 1 uM, replicate 2
# [11] = 48 h, 10 µM, compound concentration 10 uM, replicate 1
# [12] = 48 h, 10 µM, compound concentration 10 uM, replicate 2
smiles,measurement,setting,value
CCc1cc2c(cc1CC)CC(NC[C@H](O)c1ccc(O)c3[nH]c(=O)ccc13)C2 [INDACATEROL],Population Apoptotic (%),[1],41%
same,Population Fragmented Nuclei (%),[1],10%
same,Population Healthy Nuclei (%),[1],76%
same,Population Hoechst High Intensity Objects (%),[1],7%
same,Population Membrane Permeable-Phenotype (%),[1],2%
same,Population Mitochondria Different-Phenotype (%),[1],10%
same,Population Mitotic Cells (%),[1],58%
same,Population Normal (%),[1],92%
same,Population Pyknosed Nuclei (%),[1],13%
same,Population Tubulin-Different-Phenotype (%),[1],11%
same,Total Cell Count,[1],185
same,Population Apoptotic (%),[2],33%
same,Population Fragmented Nuclei (%),[2],3%
same,Population Healthy Nuclei (%),[2],92%
same,Population Membrane Permeable-Phenotype (%),[2],1%
same,Population Mitochondria Different-Phenotype (%),[2],11%
same,Population Mitotic Cells (%),[2],66%
same,Population Pyknosed Nuclei (%),[2],4%
same,Population Tubulin-Different-Phenotype (%),[2],14%
same,Total Cell Count,[2],71
same,Population Fragmented Nuclei (%),[3],18%
same,Population Healthy Nuclei (%),[3],54%
same,Population Hoechst High Intensity Objects (%),[3],4%
same,Population Membrane Permeable-Phenotype (%),[3],22%
same,Population Mitochondria Different-Phenotype (%),[3],95%
same,Population Normal (%),[3],95%
same,Population Pyknosed Nuclei (%),[3],27%
same,Population Tubulin-Different-Phenotype (%),[3],90%
same,Total Cell Count,[3],139
same,Population Apoptotic (%),[4],68%
same,Population Fragmented Nuclei (%),[4],15%
same,Population Healthy Nuclei (%),[4],64%
same,Population Hoechst High Intensity Objects (%),[4],6%
same,Population Membrane Permeable-Phenotype (%),[4],23%
same,Population Mitochondria Different-Phenotype (%),[4],98%
same,Population Mitotic Cells (%),[4],31%
same,Population Normal (%),[4],93%
same,Population Pyknosed Nuclei (%),[4],19%
same,Population Tubulin-Different-Phenotype (%),[4],88%
same,Total Cell Count,[4],71
same,Population Apoptotic (%),[5],36%
same,Population Fragmented Nuclei (%),[5],11%
same,Population Healthy Nuclei (%),[5],74%
same,Population Hoechst High Intensity Objects (%),[5],6%
same,Population Membrane Permeable-Phenotype (%),[5],2%
same,Population Mitochondria Different-Phenotype (%),[5],11%
same,Population Mitotic Cells (%),[5],63%
same,Population Normal (%),[5],93%
same,Population Pyknosed Nuclei (%),[5],13%
same,Population Tubulin-Different-Phenotype (%),[5],9%
same,Total Cell Count,[5],184
same,Population Apoptotic (%),[6],14%
same,Population Fragmented Nuclei (%),[6],4%
same,Population Healthy Nuclei (%),[6],86%
same,Population Hoechst High Intensity Objects (%),[6],3%
same,Population Membrane Permeable-Phenotype (%),[6],0%
same,Population Mitochondria Different-Phenotype (%),[6],10%
same,Population Mitotic Cells (%),[6],85%
same,Population Normal (%),[6],96%
same,Population Pyknosed Nuclei (%),[6],9%
same,Population Tubulin-Different-Phenotype (%),[6],12%
same,Total Cell Count,[6],73
same,Population Apoptotic (%),[7],78%
same,Population Fragmented Nuclei (%),[7],24%
same,Population Healthy Nuclei (%),[7],43%
same,Population Hoechst High Intensity Objects (%),[7],4%
same,Population Membrane Permeable-Phenotype (%),[7],50%
same,Population Mitochondria Different-Phenotype (%),[7],96%
same,Population Mitotic Cells (%),[7],21%
same,Population Normal (%),[7],95%
same,Population Pyknosed Nuclei (%),[7],32%
same,Population Tubulin-Different-Phenotype (%),[7],79%
same,Total Cell Count,[7],174
same,Population Apoptotic (%),[8],89%
same,Population Fragmented Nuclei (%),[8],11%
same,Population Healthy Nuclei (%),[8],67%
same,Population Hoechst High Intensity Objects (%),[8],6%
same,Population Membrane Permeable-Phenotype (%),[8],59%
same,Population Mitochondria Different-Phenotype (%),[8],100%
same,Population Mitotic Cells (%),[8],10%
same,Population Normal (%),[8],93%
same,Population Pyknosed Nuclei (%),[8],20%
same,Population Tubulin-Different-Phenotype (%),[8],86%
same,Total Cell Count,[8],78
same,Population Apoptotic (%),[9],45%
same,Population Fragmented Nuclei (%),[9],7%
same,Population Healthy Nuclei (%),[9],78%
same,Population Hoechst High Intensity Objects (%),[9],4%
same,Population Membrane Permeable-Phenotype (%),[9],2%
same,Population Mitotic Cells (%),[9],54%
same,Population Normal (%),[9],95%
same,Population Pyknosed Nuclei (%),[9],14%
same,Population Tubulin-Different-Phenotype (%),[9],6%
same,Total Cell Count,[9],181
same,Population Apoptotic (%),[10],0%
same,Population Fragmented Nuclei (%),[10],6%
same,Population Healthy Nuclei (%),[10],87%
same,Population Hoechst High Intensity Objects (%),[10],5%
same,Population Membrane Permeable-Phenotype (%),[10],8%
same,Population Mitochondria Different-Phenotype (%),[10],12%
same,Population Mitotic Cells (%),[10],100%
same,Population Normal (%),[10],94%
same,Population Pyknosed Nuclei (%),[10],5%
same,Population Tubulin-Different-Phenotype (%),[10],11%
same,Total Cell Count,[10],69
same,Population Apoptotic (%),[11],84%
same,Population Fragmented Nuclei (%),[11],23%
same,Population Healthy Nuclei (%),[11],30%
same,Population Hoechst High Intensity Objects (%),[11],9%
same,Population Membrane Permeable-Phenotype (%),[11],38%
same,Population Mitochondria Different-Phenotype (%),[11],96%
same,Population Mitotic Cells (%),[11],15%
same,Population Normal (%),[11],90%
same,Population Pyknosed Nuclei (%),[11],45%
same,Population Tubulin-Different-Phenotype (%),[11],73%
same,Total Cell Count,[11],239
same,Population Apoptotic (%),[12],73%
same,Population Fragmented Nuclei (%),[12],9%
same,Population Healthy Nuclei (%),[12],53%
same,Population Hoechst High Intensity Objects (%),[12],16%
same,Population Membrane Permeable-Phenotype (%),[12],49%
same,Population Mitochondria Different-Phenotype (%),[12],100%
same,Population Mitotic Cells (%),[12],26%
same,Population Normal (%),[12],83%
same,Population Pyknosed Nuclei (%),[12],37%
same,Population Tubulin-Different-Phenotype (%),[12],67%
same,Total Cell Count,[12],122
